Experimental data from ChEMBL document CHEMBL5058577, “EUbOPEN Chemogenomics Library 2 (Multiplex)” (2022).

Test system: HEK-293T
Assay: Multiplex assay against HEK293T
Type: toxicity, cell-based
Settings: human
In short: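 Per cents of healthy-nucleus cells form the tubulin, mitochondrial-mass and membrane-permeability phenotype values. Live cells were stained at seeding with Hoechst33342, BioTracker Green Microtubule Cytoskeleton Dye, MitoTracker Red and Annexin V Alexa Fluor 680. After compound addition they were imaged on a CQ1 microscope at 37°C and 5% CO2, and CellPathfinder machine-learning gating split them into Hoechst high-intensity objects or normal cells, normal cells into healthy, pyknosed or fragmented nuclei, and pyknosed cells into mitotic or apoptotic.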

[1] = 12 h, 1 µM, compound concentration 1 uM, replicate 1
[2] = 12 h, 1 µM, compound concentration 1 uM, replicate 2
[3] = 12 h, 10 µM, compound concentration 10 uM, replicate 1
[4] = 12 h, 10 µM, compound concentration 10 uM, replicate 2
[5] = 24 h, 1 µM, compound concentration 1 uM, replicate 1
[6] = 24 h, 1 µM, compound concentration 1 uM, replicate 2
[7] = 24 h, 10 µM, compound concentration 10 uM, replicate 1
[8] = 24 h, 10 µM, compound concentration 10 uM, replicate 2
[9] = 48 h, 1 µM, compound concentration 1 uM, replicate 1
[10] = 48 h, 1 µM, compound concentration 1 uM, replicate 2
[11] = 48 h, 10 µM, compound concentration 10 uM, replicate 1
[12] = 48 h, 10 µM, compound concentration 10 uM, replicate 2

## CC(C)(C)c1ccc(S(=O)(=O)Nc2ccc(Cl)cc2C(=O)c2cc[n+]([O-])cc2)cc1 [VERCIRNON]
[1]
  Population Apoptotic (%): 32%
  Population Fragmented Nuclei (%): 10%
  Population Healthy Nuclei (%): 77%
  Population Hoechst High Intensity Objects (%): 7%
  Population Membrane Permeable-Phenotype (%): 0%
  Population Mitochondria Different-Phenotype (%): 33%
  Population Mitotic Cells (%): 68%
  Population Normal (%): 92%
  Population Pyknosed Nuclei (%): 12%
  Population Tubulin-Different-Phenotype (%): 21%
  Total Cell Count: 428
[2]
  Population Apoptotic (%): 52%
  Population Fragmented Nuclei (%): 5%
  Population Healthy Nuclei (%): 84%
  Population Mitochondria Different-Phenotype (%): 51%
  Population Mitotic Cells (%): 47%
  Population Pyknosed Nuclei (%): 10%
  Population Tubulin-Different-Phenotype (%): 22%
  Total Cell Count: 424
[3]
  Population Apoptotic (%): 30%
  Population Fragmented Nuclei (%): 6%
  Population Healthy Nuclei (%): 83%
  Population Hoechst High Intensity Objects (%): 6%
  Population Membrane Permeable-Phenotype (%): 0%
  Population Mitochondria Different-Phenotype (%): 35%
  Population Mitotic Cells (%): 69%
  Population Normal (%): 93%
  Population Pyknosed Nuclei (%): 10%
  Population Tubulin-Different-Phenotype (%): 37%
  Total Cell Count: 451
[4]
  Population Apoptotic (%): 39%
  Population Fragmented Nuclei (%): 4%
  Population Healthy Nuclei (%): 82%
  Population Hoechst High Intensity Objects (%): 5%
  Population Membrane Permeable-Phenotype (%): 1%
  Population Mitochondria Different-Phenotype (%): 51%
  Population Mitotic Cells (%): 60%
  Population Normal (%): 94%
  Population Pyknosed Nuclei (%): 13%
  Population Tubulin-Different-Phenotype (%): 27%
  Total Cell Count: 344
[5]
  Population Apoptotic (%): 41%
  Population Fragmented Nuclei (%): 8%
  Population Healthy Nuclei (%): 81%
  Population Hoechst High Intensity Objects (%): 6%
  Population Membrane Permeable-Phenotype (%): 0%
  Population Mitochondria Different-Phenotype (%): 21%
  Population Mitotic Cells (%): 58%
  Population Normal (%): 93%
  Population Pyknosed Nuclei (%): 9%
  Population Tubulin-Different-Phenotype (%): 15%
  Total Cell Count: 522
[6]
  Population Apoptotic (%): 28%
  Population Hoechst High Intensity Objects (%): 5%
  Population Mitochondria Different-Phenotype (%): 32%
  Population Mitotic Cells (%): 71%
  Population Normal (%): 94%
  Population Tubulin-Different-Phenotype (%): 16%
  Total Cell Count: 521
[7]
  Population Apoptotic (%): 22%
  Population Fragmented Nuclei (%): 10%
  Population Healthy Nuclei (%): 77%
  Population Hoechst High Intensity Objects (%): 3%
  Population Membrane Permeable-Phenotype (%): 1%
  Population Mitochondria Different-Phenotype (%): 15%
  Population Mitotic Cells (%): 77%
  Population Normal (%): 96%
  Population Pyknosed Nuclei (%): 12%
  Population Tubulin-Different-Phenotype (%): 20%
  Total Cell Count: 594
[8]
  Population Apoptotic (%): 28%
  Population Fragmented Nuclei (%): 7%
  Population Healthy Nuclei (%): 82%
  Population Hoechst High Intensity Objects (%): 5%
  Population Membrane Permeable-Phenotype (%): 0%
  Population Mitochondria Different-Phenotype (%): 31%
  Population Mitotic Cells (%): 71%
  Population Normal (%): 94%
  Population Pyknosed Nuclei (%): 9%
  Population Tubulin-Different-Phenotype (%): 23%
  Total Cell Count: 437
[9]
  Population Apoptotic (%): 28%
  Population Fragmented Nuclei (%): 16%
  Population Healthy Nuclei (%): 76%
  Population Hoechst High Intensity Objects (%): 2%
  Population Membrane Permeable-Phenotype (%): 0%
  Population Mitochondria Different-Phenotype (%): 16%
  Population Mitotic Cells (%): 71%
  Population Normal (%): 97%
  Population Pyknosed Nuclei (%): 7%
  Population Tubulin-Different-Phenotype (%): 13%
  Total Cell Count: 834
[10]
  Population Apoptotic (%): 32%
  Population Fragmented Nuclei (%): 14%
  Population Healthy Nuclei (%): 81%
  Population Membrane Permeable-Phenotype (%): 2%
  Population Mitochondria Different-Phenotype (%): 14%
  Population Mitotic Cells (%): 67%
  Population Pyknosed Nuclei (%): 4%
  Population Tubulin-Different-Phenotype (%): 12%
  Total Cell Count: 877
[11]
  Population Apoptotic (%): 21%
  Population Fragmented Nuclei (%): 13%
  Population Healthy Nuclei (%): 81%
  Population Hoechst High Intensity Objects (%): 3%
  Population Membrane Permeable-Phenotype (%): 2%
  Population Mitochondria Different-Phenotype (%): 12%
  Population Mitotic Cells (%): 78%
  Population Normal (%): 96%
  Population Pyknosed Nuclei (%): 5%
  Population Tubulin-Different-Phenotype (%): 14%
  Total Cell Count: 929
[12]
  Population Apoptotic (%): 25%
  Population Fragmented Nuclei (%): 12%
  Population Healthy Nuclei (%): 80%
  Population Hoechst High Intensity Objects (%): 2%
  Population Membrane Permeable-Phenotype (%): 1%
  Population Mitochondria Different-Phenotype (%): 18%
  Population Mitotic Cells (%): 75%
  Population Normal (%): 97%
  Population Pyknosed Nuclei (%): 7%
  Population Tubulin-Different-Phenotype (%): 15%
  Total Cell Count: 586
